From PubChem BioAssay
T cruzi repl = T. cruzi replication inhibition; T. cruzi beta-gal in NIH3T3, luminescence, 90 h; inhibition, % (no concentration beside the values); hit rate 1.4% among 300,000; AID 1885;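 active = mean inhibition across valid replicates above about 55%, limit read from the data; inconclusive = mean below that limit but half or more replicates reach it; inactive = mean below it, under half of replicates reach it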;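 also: signal also drops with host cell toxicity which is not excluded here; 0% = plate median of DMSO wells and 100% = zero luminescence signal; higher percent means less beta-gal luminescence so fewer parasites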
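compound dosing = single 50 nL compound addition per well in DMSO | material = NIH/3T3 host cells with β-galactosidase reporter T. cruzi | input = 5,000 host fibroblasts per well | timing = ≥90 h infection period, 3 h prior cell attachment | read-out basis = percent inhibition of parasite-derived β-gal signal | detection = GalScreen β-gal luminescence, detergent lysis, 60 min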
Calb FLC = affects C. albicans growth with fluconazole; growth inhibition, % (test concentration not listed); C. albicans CaCi-2 + fluconazole, Alamar Blue growth, 48 h; hit rate 0.57% among 300,000;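 active = growth inhibition above about 58% in most replicates, limit read from the data, passing the limit was not always enough; inconclusive = exactly half the replicates above a set limit; inactive = most replicates below a set limit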;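 also: all wells also contain fluconazole at 8 µg/ml as a sub-toxic cotreatment; 0% = median of DMSO wells and 100% = median of geldanamycin control wells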
SKKanGAS inh = SKKanGAS growth inhibition; inhibition, % at 7.5 µM; S. pyogenes SKKanGAS, kanamycin growth, BacTiter-Glo, 6 h; hit rate 1.3% among 300,000; AID 1662;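 active = mean replicate score, as percent of positive control median, at least 50; inconclusive = mean below 50 but one replicate at or above 50; inactive = mean and every replicate below 50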;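 also: strain carries kanamycin resistance gene driven by streptokinase promoter and grows in 40 µg/ml kanamycin; loss of luminescence reflects streptokinase promoter inhibition or plain growth inhibition; 0% = median of DMSO wells and 100% = positive control at its reference dose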
Mdm2-MdmX inh = human Mdm2/MdmX binding inhibition; O15151+Q00987; SaOS-2 split-luciferase Mdm2/MdmX complementation, luminescence; inhibition, % at 8 µM; hit rate 3% among 330,000; AID 485346;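 active = inhibition of at least 50% at 8 µM in the primary screen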
Target sequence (O15151 whole entry, looked up): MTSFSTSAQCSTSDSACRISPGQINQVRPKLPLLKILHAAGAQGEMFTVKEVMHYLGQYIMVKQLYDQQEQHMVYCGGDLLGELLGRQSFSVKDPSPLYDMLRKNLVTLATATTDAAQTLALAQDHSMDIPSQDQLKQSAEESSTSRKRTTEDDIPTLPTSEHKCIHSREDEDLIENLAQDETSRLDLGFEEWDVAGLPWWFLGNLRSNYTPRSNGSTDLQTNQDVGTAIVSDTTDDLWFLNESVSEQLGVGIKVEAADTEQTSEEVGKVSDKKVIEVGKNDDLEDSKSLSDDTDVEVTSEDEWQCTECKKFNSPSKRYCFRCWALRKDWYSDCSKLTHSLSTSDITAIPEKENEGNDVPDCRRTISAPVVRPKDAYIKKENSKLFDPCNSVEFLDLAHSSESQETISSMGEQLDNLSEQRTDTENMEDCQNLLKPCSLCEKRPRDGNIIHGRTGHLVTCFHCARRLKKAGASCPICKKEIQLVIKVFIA
Target sequence (Q00987 whole entry, looked up): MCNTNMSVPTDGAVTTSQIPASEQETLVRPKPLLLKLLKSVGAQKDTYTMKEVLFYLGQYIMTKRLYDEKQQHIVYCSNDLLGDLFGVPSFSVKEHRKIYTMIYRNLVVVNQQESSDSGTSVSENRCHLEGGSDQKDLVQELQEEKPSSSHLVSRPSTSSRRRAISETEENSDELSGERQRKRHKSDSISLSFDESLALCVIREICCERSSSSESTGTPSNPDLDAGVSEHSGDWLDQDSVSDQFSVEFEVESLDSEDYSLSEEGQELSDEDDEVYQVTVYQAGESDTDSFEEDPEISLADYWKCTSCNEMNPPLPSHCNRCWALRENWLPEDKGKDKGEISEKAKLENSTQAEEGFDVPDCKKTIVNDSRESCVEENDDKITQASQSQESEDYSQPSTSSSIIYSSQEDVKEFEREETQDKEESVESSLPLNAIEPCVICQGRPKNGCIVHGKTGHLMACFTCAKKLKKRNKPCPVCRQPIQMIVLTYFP
CSC inhib = cancer stem cell inhibition | cancer stem cell-like cells viability, luminescence | hit rate 1.1% among 300,000 | inhibition, % at 7.5 µM; in the data active = inhibition above about 75%; inconclusive = no clear call, values can overlap the other calls; tested in HMLE shEcad cells
Beta apoptosis = blocks beta cell apoptosis. INS-1E cytokine-induced death, ATP luminescence, 48 h; percent of positive-control rescue, neutral wells zero. protection from apoptosis, % (test concentration not listed). hit rate 0.8% among 300,000. AID 435005;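 active = Every replicate reaches about 75%, or at least half do and their mean reaches it too, limit read from the data; inconclusive = At least half of replicates reach the limit but their mean does not; inactive = Under half of replicates reach the limit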;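 also: 0% = cytokine-treated negative control wells and 100% = positive control rescue; higher means more ATP so stronger rescue from cytokine killing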
Mdm2 MdmX conf = human Mdm2/MdmX binding inhibition, confirmed; shares compounds with Mdm2-MdmX inh; luminescent assay; inhibition, % at 8 µM; hit rate 55% among 10,000; AID 489028; in the data active = inhibition above about 40%
FLuc counter = counter-screen for Mdm2/MdmX inhibitors: full-length luciferase | hit rate 77% among 6,200 | SaOS-2 full-length luciferase counterscreen, luminescence | inhibition, % at 8 µM | shares compounds with Mdm2-MdmX inh;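 active = mean inhibition at 8 µM reaching about 37%, which flags the compound as non-specific, limit read from the data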;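 also: p53-null SaOS-2 cells with luciferase driven by a doxycycline-inducible promoter; compound on cells about two nights before reading with doxycycline added after day one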
Active calls of the source: *; u = inconclusive; x = not tested or not shown. Most compounds without a hit are left out; they make up all but 5.7% or so of the library.

SMILES | T cruzi repl | Calb FLC | SKKanGAS inh | Mdm2-MdmX inh | CSC inhib | Beta apoptosis | Mdm2 MdmX conf | others
O=C(CN1C(=O)NC2(CCCCC2)C1=O)N1CCOCC1 | x | x | x | -20 | -5 | -1 | x
CCOC(=O)c1c(C)[nH]c(C)c1S(=O)(=O)N(C)CC(=O)Nc1ccccc1 | -9 | 12 | -3 | -1 | -10 | 3 | x
CC(/C=N/NC(=O)c1n[nH]c2c1CCC2)=C\c1ccccc1 | 47 | 17 | 4 | 11 | 48 | 62 | x
Cc1sc2nc(SCc3ccccc3)n(Cc3ccco3)c(=O)c2c1C | 38 | 1 | 21 | -3 | 6 | -2 | x
O=C(CCCOc1ccc(Br)cc1)NNC(=O)c1ccncc1 | -13 | -2 | -13 | 21 | -14 | 4 | x
COc1ccccc1/C=C\C(=O)NCC(=O)N/N=C/c1cccc(OC)c1O | -11 | -22 | 10 | 51* | 72 | 41 | 18
FC(F)(F)c1cccc(N2CCN(C3CC4CCC3C4)CC2)c1 (stereo not drawn) | -2 | -13 | 5 | 12 | 4 | -11 | x
COc1ccc(CC(=O)NCc2ccccc2)cc1 | -15 | 0 | -10 | 47 | 62 | -2 | x
CCCCOc1ccc(Br)cc1/C(C)=N/NC1=NCCN1 | 45 | 27 | -12 | 89* | -12 | 56 | 64* | FLuc counter=39*
COc1ccc(C2=NNC(=Nc3cc(S(=O)(=O)N(C)C)ccc3C)SC2)c(OC)c1 | 72* | -5 | 3 | 67* | 1 | 103* | 50* | FLuc counter=54*
CCn1c(=O)c2sccc2n(Cc2cc(C(=O)OC)ccc2OC)c1=O | 13 | 2 | -2 | 51* | -14 | 0 | 8
O=[N+]([O-])c1cc(S(=O)(=O)NCCCN2CCOCC2)ccc1Cl | 6 | 3 | -1 | 8 | 8 | -7 | x
CC(C)C[C@H]1C(=O)N2CCC[C@H]2[C@]2(O)O[C@](NC(=O)C3C=C4c5cccc6[nH]c(Br)c(c56)C[C@H]4N(C)C3)(C(C)C)C(=O)N12 (stereo partly drawn) | 31 | x | 16 | 61* | 2 | 11 | 28
O=c1c2c3c(sc2ncn1/N=C/c1ccc([N+](=O)[O-])o1)CCCC3 | -29 | 12 | 3 | 58* | 103* | 21 | 43* | FLuc counter=57*
Cc1ccc(C(O)(C(=O)NNc2ccccn2)c2ccc(C)cc2)cc1 | 6 | 2 | 0 | -20 | 11 | -2 | x
COc1ccccc1NS(=O)(=O)c1ccc2c(c1)CCN2C(=O)CCC(=O)O | -3 | -3 | -8 | 1 | 3 | -7 | x
CC(C)(C)N(NC(=O)Nc1ccc(Cl)c(Cl)c1)C(=O)c1ccccc1 | 23 | 4 | 44 | 86* | x | 24 | 66* | FLuc counter=43*
O=C(CCCN=C1NS(=O)(=O)c2ccccc21)OCC(=O)c1ccc(F)cc1 | -7 | 4 | -6 | -9 | -7 | -5 | x
Cc1ccc2oc(C(F)(F)C(F)F)cc(=O)c2c1 | -18 | -9 | -14 | 25 | -12 | -6 | x
COc1ccc(Nc2cc(C)nc3ccc(OC)cc23)cc1 | 31 | 18 | 1 | 11 | 12 | 49 | x
O=C(NNC(=O)c1ccccc1F)c1cccc(S(=O)(=O)N2CCc3ccccc32)c1 | x | x | x | 19 | -9 | 38 | x
FC(F)(F)c1cc(CCN2CCNC[C@H]2Cc2cccc3ccccc23)cc(C(F)(F)F)c1 | 32 | 2 | 70* | 100* | u | 5 | 36 | FLuc counter=75*
Cc1cc(C)c2nc(NNC(=O)c3ccc(S(=O)(=O)N4CCCCC4)cc3)sc2c1 | 50 | 4 | u | 72* | 102* | 71 | 45* | FLuc counter=47*
CC(=O)c1ccc(N2CCN(c3ncccn3)CC2)c([N+](=O)[O-])c1 | -5 | 29 | -1 | -31 | x | -1 | x
O=C(C[C@H]1C[C@H](C(=O)N2CCOCC2)[C@@]2(CCC3CCCC3)c3[nH]c4ccc(Cl)cc4c3CCN2C1=O)NCC12CC3CC(CC(C3)C1)C2 | x | x | x | 84* | x | x | 70* | FLuc counter=21
SMILES | T cruzi repl | Calb FLC | SKKanGAS inh | Mdm2-MdmX inh | CSC inhib | Beta apoptosis | Mdm2 MdmX conf | others
CCOC(=O)c1cnc(-n2nc(C)cc2C)nc1NC | -8 | -9 | u | -3 | -14 | 0 | x
O=C(CN(C(=O)c1csnn1)c1cccc(C(F)(F)F)c1)NCc1ccc(F)cc1 | -1 | 3 | -9 | 8 | -7 | 0 | x
O=C(NC(=S)Nc1nc2c(s1)CSc1ccccc1-2)c1ccccc1 | 15 | 43 | 38 | 68* | -6 | 17 | 8
O=C(c1ccccc1)c1nn(-c2ccc(Cl)cc2)c(=O)cc1C(F)(F)F | 25 | 17 | 2 | 95* | 108* | 11 | 78* | FLuc counter=56*
COC(=O)c1c(-c2ccccc2)csc1NC(=O)c1c(-c2ccccc2)noc1C | 18 | 0 | 4 | 97* | 46 | 5 | 95* | FLuc counter=53*
CCOc1cccc2sc(N(CCCN(C)C)C(=O)c3ccc(S(=O)(=O)N4CCc5ccccc5C4)cc3)nc12 | 11 | -5 | 6 | 82* | 22 | 2 | 35
CSCCC(NC(=O)c1ccco1)C(=O)NCC1CCCCC1 (stereo not drawn) | x | x | x | 8 | x | 2 | x
Nc1nc(CCl)nc(Nc2ccccc2)n1 | 28 | -2 | 2 | 36 | -2 | -14 | x
COc1ccccc1N1CCN(C(=O)c2sc3ncnc(N4CCN(c5ccccn5)CC4)c3c2C)CC1 | 12 | -15 | 23 | 56* | x | -2 | 48* | FLuc counter=88*
C#Cc1ccc([C@@H]2C=C(C(=O)O)O[C@H](OCc3ccc(CO)cc3)C2)cc1 | -6 | 5 | 1 | 13 | -8 | -6 | x
COc1ccc(C(=O)O/N=C(\N)c2ccc(Br)cc2)cc1 | 13 | -1 | 1 | 96* | 14 | -10 | 36 | FLuc counter=158*
COc1cccc(CC(=O)Nc2nc(-c3ccc(F)c(F)c3)cs2)c1 | 2 | -6 | 3 | 29 | 7 | -5 | x
C[C@@H]1CN([C@H](C)CO)C(=O)c2cccc(NC(=O)Nc3ccc(C(F)(F)F)cc3)c2O[C@H]1CN(C)S(=O)(=O)c1cccs1 | x | x | x | 57* | x | 4 | 41* | FLuc counter=73*
CC(NCc1ccccc1)c1ccccc1O (stereo not drawn) | 9 | -16 | 1 | 20 | -12 | 4 | x
CC1c2ccccc2N(NC(=O)Cc2ccccc2)C1C (stereo not drawn) | -10 | -2 | -4 | -3 | -4 | -6 | x
CC[C@@]12C(=O)N(c3ccc(OC)cc3)C(=O)N1[C@H](c1ccc(Cl)cc1)[C@@H]1C(=O)N(C3CCCCC3)C(=O)[C@@H]12 | 39 | -6 | 2 | 50 | 6 | 4 | 48* | FLuc counter=49*
O=C(CSc1nc(-c2ccco2)cc(C(F)(F)F)n1)Nc1ccc2c(c1)OCO2 | -3 | 1 | -11 | 62* | 46 | -3 | 65* | FLuc counter=44*
COc1ccc(COc2cccnc2N)cc1 | -6 | -6 | -3 | 2 | -16 | -1 | x
